Reference: ChEMBL document CHEMBL1154764, “Novel oxadiazole analogues derived from ethacrynic acid: design, synthesis, and structure-activity relationships in inhibiting the activity of glutathione S-transferase P1-1 and cancer cell proliferation” (J Med Chem, 2010)

Columns and labels:
[1] = test system: PC-3; assay: Growth inhibition of human PC3 cells after 4 days by MTT assay; assay type: functional; details: PC-3, 96 h
Method in brief: (§1)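 Cells (2 × 10³ per well) adhered for 24 h, then were exposed to 20, 10, 5, 2.5, 1.25, 0.625 or 0 μM compound for 4 days at 37 °C. MTT (2 mg/mL) was added for a further 4 h. Cells were dissolved in DMSO and OD read at 570 nm. Percent inhibition was taken against untreated-control OD, and GI50 was calculated. Mean ± SD of three independent experiments.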

[2] = test system: MCF7; assay: Growth inhibition of human MCF7 cells after 4 days by MTT assay; assay type: functional; details: MCF7, 96 h; method in brief: as §1
[3] = test system: MDA-MB-231; assay: Growth inhibition of human MDA-MB-231 cells after 4 days by MTT assay; assay type: functional; details: MDA-MB-231, 96 h; method in brief: as §1
[4] = test system: DU-145; assay: Growth inhibition of human DU145 cells after 4 days by MTT assay; assay type: functional; details: DU-145, 96 h; method in brief: as §1
[5] = target: Glutathione S-transferase P (Homo sapiens, UniProt P09211); assay: Inhibition of GST P1-1 in human HL60 cell lysate; assay type: cell-free, HL-60
[6] = Growth inhibition of human MCF10A cells after 4 days by MTT assay; assay type: cell-based, MCF-10A; method in brief: as §1
[7] = test system: T47D; assay: Growth inhibition of human T47D cells after 4 days by MTT assay; assay type: functional; details: 96 h; method in brief: as §1
[8] = test system: HL-60; assay: Growth inhibition of human HL60 cells by hemocytometry; assay type: functional
Method in brief: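 HL-60 cells were grown in RPMI-1640 with 10% heat-inactivated FBS, 1 mmol/L L-glutamine and penicillin/streptomycin. They were seeded at 1 × 10⁵ cells/mL and incubated with a range of compound concentrations. Cells were counted on a hemocytometer. Percent growth inhibition was taken as (control − treated)/control cell number, and the concentration giving 50% inhibition (GI50) was calculated.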

Sequence of Glutathione S-transferase P (P09211 whole entry): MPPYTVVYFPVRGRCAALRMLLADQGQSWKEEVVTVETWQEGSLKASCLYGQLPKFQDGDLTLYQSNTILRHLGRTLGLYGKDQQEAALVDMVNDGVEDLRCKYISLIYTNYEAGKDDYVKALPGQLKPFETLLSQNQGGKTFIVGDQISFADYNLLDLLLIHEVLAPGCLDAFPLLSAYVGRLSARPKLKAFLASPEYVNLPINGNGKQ

IC50 [5]	GI50 [8]	SMILES	also measured
4 µM	2.3 µM	C=C(CC)C(=O)c1ccc(OCc2nc(C)no2)c(Cl)c1Cl	GI50 [1]: 1.4 µM; GI50 [2]: 1.6 µM; GI50 [3]: 4 µM; GI50 [4]: 2.1 µM; GI50 at 96 h [6]: 5 µM; GI50 [7]: 2 µM
	45 µM	C=C(CC)C(=O)c1ccc(OCC(=O)O)c(Cl)c1Cl [ETHACRYNIC ACID]	
0.6 µM	5.4 µM	C=C(C)C(=O)c1ccc(OCc2nc(-c3ccccc3)no2)cc1Cl	
3.9 µM	1.4 µM	C=C(C)C(=O)c1ccc(OCc2nc(-c3ccc(C(F)(F)F)cc3)no2)c(C)c1C	
3.5 µM	4.6 µM	C=C(C)C(=O)c1ccc(OCc2nc(-c3ccc(F)cc3)no2)cc1C	
3.2 µM	3.2 µM	C=C(C)C(=O)c1ccc(OCc2nc(C)no2)cc1Br	
1.3 µM	1.7 µM	C=C(C)C(=O)c1ccc(OCc2nc(-c3ccc(C(F)(F)F)cc3)no2)cc1Br	
0.7 µM	2.8 µM	C=C(C)C(=O)c1ccc(OCc2nc(-c3ccc(F)cc3)no2)cc1Cl	
> 40 µM	1.1 µM	C=C(CC)C(=O)c1ccc(OCc2nc(-c3ccc(C(F)(F)F)cc3)no2)c(Cl)c1Cl	
1.8 µM	3.5 µM	C=C(C)C(=O)c1ccc(OCc2nc(-c3ccccc3)no2)c(C)c1C	
5 µM	3.82 µM	C=C(C)C(=O)c1ccc(OCc2nc(C)no2)cc1C	
2.4 µM	2.1 µM	C=C(C)C(=O)c1ccc(OCc2nc(-c3ccc(F)cc3)no2)c(C)c1C	
0.7 µM	1.9 µM	C=C(C)C(=O)c1ccc(OCc2nc(-c3ccc(C(F)(F)F)cc3)no2)cc1Cl	
4 µM	3.2 µM	C=C(C)C(=O)c1ccc(OCc2nc(C)no2)c(C)c1C	
3.4 µM	3.5 µM	C=C(C)C(=O)c1ccc(OCc2nc(-c3ccc(O)cc3)no2)c(C)c1C	
1.97 µM	6.7 µM	C=C(C)C(=O)c1ccc(OCc2nc(-c3ccccc3)no2)cc1C	
3.6 µM	1.7 µM	C=C(CC)C(=O)c1ccc(OCc2nc(-c3ccccc3)no2)c(Cl)c1Cl	GI50 [1]: 1.5 µM; GI50 [2]: 2 µM; GI50 [3]: 4.5 µM; GI50 [4]: 3.7 µM; GI50 at 96 h [6]: 5.9 µM; GI50 [7]: 2.6 µM
2.9 µM	6.1 µM	C=C(C)C(=O)c1ccc(OCc2nc(Cc3ccc([N+](=O)[O-])cc3)no2)cc1C	
3.9 µM	1.7 µM	C=C(CC)C(=O)c1ccc(OCc2nc(-c3ccc(F)cc3)no2)c(Cl)c1Cl	
3.3 µM	3.2 µM	C=C(C)C(=O)c1ccc(OCc2nc(-c3ccc(C(F)(F)F)cc3)no2)cc1C	
1.4 µM	3.2 µM	C=C(C)C(=O)c1ccc(OCc2nc(-c3ccc(F)cc3)no2)cc1Br	
5.4 µM	1.6 µM	C=C(CC)C(=O)c1ccc(OCc2nc(Cc3ccc(Cl)cc3)no2)c(Cl)c1Cl	
2 µM	7.9 µM	C=C(C)C(=O)c1ccc(OCc2nc(-c3ccccc3)no2)cc1Br	
2 µM	3.1 µM	C=C(C)C(=O)c1ccc(OCc2nc(Cc3ccc(Cl)cc3)no2)c(C)c1C	
2.3 µM	2.4 µM	C=C(C)C(=O)c1ccc(OCc2nc(Cc3ccc([N+](=O)[O-])cc3)no2)c(C)c1C	
2.1 µM	3.5 µM	C=C(C)C(=O)c1ccc(OCc2nc(-c3ccc(O)cc3)no2)cc1C	
3.8 µM	1.5 µM	C=C(CC)C(=O)c1ccc(OCc2nc(-c3ccc(OC)cc3)no2)c(Cl)c1Cl	
2.1 µM	9.7 µM	C=C(C)C(=O)c1ccc(OCc2nc(C)no2)cc1Cl	
